The values below come from ChEMBL document CHEMBL1129031, “Cyclic nitrone free radical traps: isolation, identification, and synthesis of 3,3-dimethyl-3,4-dihydroisoquinolin-4-ol N-oxide, a metabolite with reduced side effects” (J Med Chem, 1996).

As a reminder, the IC50 is the concentration at which inhibition is half-maximal. A low value points to inhibition by little substance.

For series [1], the system named is Rattus norvegicus. In words: Compound was tested for rat brain permeability at 200 mg/kg i.p. after 30 min. The arrangement: dose 200 mg/kg, route intraperitoneal. The conditions noted are these: in vivo, ip, 0.5 h. The format is ADME, organism-based. The procedure, abridged: (§1)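 Rats given a single ip dose of 200 mg/kg and killed at 30 or 60 min after dosing. Brains were removed, homogenized and extracted with CHCl₃/MeOH. Brain level is reported as µg/g wet weight.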

The test system of series [2] is Rattus norvegicus. Briefly: Compound was tested for rat brain permeability at 200 mg/kg i.p. after 60 min. Type of series: ADME, organism-based. Further details: dose 200 mg/kg, route intraperitoneal. Conditions: in vivo, ip, 1 h. The gist of the method: as §1
Series [3] in a line: In vitro antioxidant activity was measured as IC50, inhibition concentration against neuronal peroxidation. Type of series: functional, Rattus norvegicus. The gist of the method: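 Rat cerebellar granule cells (from 8-day pups, 8-10 days in vitro) in glucose-free Na⁺-free Locke's, pH 7.3. Nitrone was preincubated 30 min, then FeCl₂ added at 100 µM final for 45 min. TBARS measured in the medium, with no-iron background subtracted. IC50 is the concentration inhibiting 50% of iron-induced oxidation.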

The nature of series [4]: Maintenance of cell viability by the compound was tested in vitro against cerebellar granule cell cultures from 8-day-old-rats. Conditions: Rattus norvegicus. Type of series: functional. The gist of the method: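 Cerebellar granule cultures from 8-day-old rats were used at 8-10 days in vitro. Cells got nitrone for 30 min, then 100 µM FeCl₂ for 45 min in Na⁺-free Locke's. MEM plus MTT was added for 4 h and the cells lysed in acidic 2-propanol. Read at A570-630, with cell death given relative to no-iron cells. Two separate experiments about 6 months apart.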

For series [5], the system named is Mus musculus. In words: (§2) The compound was tested for acute toxicity and activity is expressed as deaths/5 mice after iv (200 mg/kg) administration. The format is functional. The procedure, abridged:
(§3)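 Acute toxicity screen in mice given the compound intravenously at 200 mg/kg body weight, five mice per group. Read-out is the survival rate, reported as the number of deaths among the five animals.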

The test system of series [6] is Mus musculus. Briefly: (§4) The compound was tested for acute toxicity and activity is expressed as deaths/5 mice after iv (400 mg/kg) administration. The format is functional. The gist of the method: (§5)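 Acute toxicity screen in mice given the compound intravenously at 400 mg/kg body weight, five mice per group. Read-out is the survival rate, reported as the number of deaths among the five animals.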

A short description of series [7]: In vitro antioxidant activity was measured as IC50, Inhibitory concentration against Liposomal peroxidation. Type of series: functional, Glycine max. The gist of the method:
(§6)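 Liposomes were made from soybean phosphatidylcholine. Oxidation was initiated and quantitated by the previously described method. Activity is expressed as IC50, the concentration inhibiting lipid peroxidation by 50%.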

A short description of series [8]: Lipophilicity expressed as log K'w. Type of series: physicochemical. Conditions: reversed-phase HPLC.
The subject of series [9] is Mus musculus. Described as §2. Type of series: organism-based. Conditions: in vivo. The gist of the method:
as §3

The subject of series [10] is Mus musculus. The description is as §4. Type of series: organism-based. Conditions: in vivo. The gist of the method: as §5
Series [11] can be described thus: In vitro antioxidant activity was measured as IC50, Inhibition concentration against Liposomal peroxidation. Type of series: functional, Glycine max. The gist of the method: as §6
Series [12] can be described thus: Compound was tested for brain permeability at 200 mg/kg i.p. after 30 min. Type of series: ADME, organism-based. The arrangement: dose 200 mg/kg, route intraperitoneal. The conditions noted are these: in vivo, ip, 0.5 h. The procedure, abridged: as §1
Series [13] can be described thus: Compound was tested for brain permeability at 200 mg/kg i.p. after 60 min. The format is ADME, organism-based. The arrangement: dose 200 mg/kg, route intraperitoneal. Conditions: in vivo, ip, 1 h. The procedure, abridged: as §1

As for `CC(C)(C)/[N+]([O-])=C/c1ccccc1`, the Brain level with Rattus norvegicus [1] came to 51 µg/g; in the series with Rattus norvegicus [2], 38 µg/g. The results for the IC50 in [3], in series [4] and in series [7] were 2580 µM, 2600 µM and 14.3 mM, respectively. Moreover, the Toxicity is given as 1 in the series on Mus musculus [5] and 4 with Mus musculus [6].

For the compound `[O-][N+]1=Cc2ccccc2C(O)C12CCCC2` (centres undefined), the “Log k'w” value in [8] is on record as 1.67. Moreover, the IC50 is 771 µM in series [3], 817 µM in series [4] and 1040 µM in series [11]. Further, the Toxicity with Mus musculus [9] and in the series with Mus musculus [10] was 0 each time.

Turning to `CC(=O)OC1c2ccccc2C=[N+]([O-])C1(C)C` (centres undefined), the “Log k'w” value in [8] came out at 1.95. Besides, the values for the concentration for half-maximal inhibition (IC50) in [3], in [4] and in series [11] were 839 µM, 660 µM and 2090 µM, respectively. For the same compound, the Toxicity in the series on Mus musculus [9] and with Mus musculus [10] was 0 throughout.

In the case of `CC1(C)C(=O)c2ccccc2C=[N+]1[O-]`, the Brain level was 103 µg/g with Rattus norvegicus [1] and 67 µg/g with Rattus norvegicus [2]. The “Log k'w” value in series [8] is on record as 1.65. The IC50 was 830 µM in series [3], 882 µM in [4] and 940 µM in series [11]. The Toxicity in the series on Mus musculus [9] is 0; in the series with Mus musculus [10], 1.

Consider `O=C1c2ccccc2C=[N+]([O-])C12CCCC2`, for which the “Log k'w” value in [8] is listed as 2.05. The IC50 in series [3] worked out at 102 µM; in series [11], 157 µM. Further, the Toxicity in the series with Mus musculus [9] is recorded as 0; in the series on Mus musculus [10] it was 4.

On to `CC1(C)Cc2ccccc2C=[N+]1[O-]`, for which the Brain level turned out to be 109 µg/g in series [12] and 77 µg/g in [13]. Also, in [8], the “Log k'w” value is 1.9. Besides, the IC50 was found to be 307 µM in [3] and 1670 µM in series [11]. Moreover, the Toxicity in the series on Mus musculus [5] turned out to be 0; in the series on Mus musculus [6] it was 5.

For `O=C1c2ccccc2C=[N+]([O-])C12CCCCC2`, in series [8], the “Log k'w” value was 2.6. Besides, the IC50 in [3] is 37 µM; in series [4] it was 39 µM; in series [11], 27 µM. Moreover, the Toxicity with Mus musculus [9] worked out at 0; in the series with Mus musculus [10], 5.

Consider `CC1(C)C(O)c2ccccc2C=[N+]1[O-]` (centres undefined), for which the figures for the Brain level in [12] and in series [13] were 142 µg/g and 127 µg/g, respectively. Besides, in series [8], the “Log k'w” value is recorded as 0.91. The values for the half-inhibitory concentration (IC50) in series [3], in series [4] and in series [11] were 1900 µM, 1500 µM and 5500 µM, respectively. In addition, the Toxicity in the series with Mus musculus [5] and in the series on Mus musculus [6] was 0 throughout.

As for `[O-][N+]1=Cc2ccccc2C(O)C12CCCCC2` (centres undefined), in [8], the “Log k'w” value was determined as 2.1. Further, the figures for the IC50 in series [3], in [4] and in series [11] were 520 µM, 588 µM and 539 µM, respectively. Further, the Toxicity with Mus musculus [9] and with Mus musculus [10] was 0 in each case.
